Common to all, as to type: cell-based
Series [1] deals with MDR1 (ABCB1, P-glycoprotein) (Homo sapiens, UniProt P08183). Description: Activity at MDR1 in human Caco2 cells assessed as efflux ratio of apparent permeability from basolateral to apical side over apical to basolateral side. Particulars: Caco-2; call rule not given here. The essentials:
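Caco-2 cells grown 21 days on filter inserts, then washed with HBSS and equilibrated 30 min at 37 °C. Compound at 100 µM added to the donor side and incubated 120 min at 37 °C. Papp in nm/s calculated as (VA/Area) × ([drug]acceptor/[drug]initial)/time, membrane area 0.11 cm2. BA/AB ratio from two independent experiments.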
For orientation: Passage across Caco-2 layers is used to estimate intestinal permeability.

For series [2], the target named is ATP-dependent translocase ABCB1 (Homo sapiens, UniProt P08183). As to the kind of experiment: Inhibition of MDR1 (unknown origin) expressed in MDCK cells assessed as increase in calcein-AM accumulation after 30 mins by calcein-AM dye based fluorescence assay. The essentials: (§1)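 MDCK-MDR1 or MDCK-MRP1 cells seeded at 30,000/well and grown to confluence overnight. Compound (0.1–100 µM final, in medium) incubated 30 min at 37 °C, then calcein-AM added (2.5 µM final) for 30 min. Cells washed with ice-cold PBS and read at ex 485/em 535 nm. EC50 fitted from % fluorescence increase over untreated vs log dose. Mean ± SEM, three experiments in triplicate.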

The target of series [3] is Multidrug resistance-associated protein 1 (Homo sapiens, UniProt P33527). As to the kind of experiment: Inhibition of MRP1 (unknown origin) expressed in MDCK cells assessed as increase in calcein-AM accumulation incubated for 30 mins by calcein-AM dye based fluorescence assay. In short, it runs like this:
as §1

Series [4] has as its target T1, Broad substrate specificity ATP-binding cassette transporter ABCG2 (Homo sapiens, UniProt Q9UNQ0).
T1 sequence (Q9UNQ0 whole entry): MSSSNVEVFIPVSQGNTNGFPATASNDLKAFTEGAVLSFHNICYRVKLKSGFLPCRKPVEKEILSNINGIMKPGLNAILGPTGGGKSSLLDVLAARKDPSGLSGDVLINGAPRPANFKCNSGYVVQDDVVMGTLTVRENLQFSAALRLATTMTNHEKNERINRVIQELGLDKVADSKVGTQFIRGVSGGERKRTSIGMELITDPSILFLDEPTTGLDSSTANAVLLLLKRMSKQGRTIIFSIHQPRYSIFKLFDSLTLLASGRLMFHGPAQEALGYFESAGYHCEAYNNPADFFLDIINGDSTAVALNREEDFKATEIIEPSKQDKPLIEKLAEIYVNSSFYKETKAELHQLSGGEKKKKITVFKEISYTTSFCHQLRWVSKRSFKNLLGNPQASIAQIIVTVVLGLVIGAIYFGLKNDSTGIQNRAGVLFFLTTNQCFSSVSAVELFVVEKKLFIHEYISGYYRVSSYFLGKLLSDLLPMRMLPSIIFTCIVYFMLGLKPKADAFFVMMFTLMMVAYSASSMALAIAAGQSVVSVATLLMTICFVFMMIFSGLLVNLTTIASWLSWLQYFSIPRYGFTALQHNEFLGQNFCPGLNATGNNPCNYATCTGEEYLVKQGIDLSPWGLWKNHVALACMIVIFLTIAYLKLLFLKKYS
As to the kind of experiment: Inhibition of BCRP (unknown origin) expressed in MDCK cells assessed as reduction in Hoechst 33342 efflux preincubated for 30 mins followed by Hoechst 3334 addition measured after 30 mins by fluorescence assay. The essentials: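 MDCK-BCRP monolayers (30,000 cells/well, confluent overnight) preincubated 30 min at 37 °C with compound (0.1–100 µM final). Hoechst 33342 then added (8 µM final) for 30 min. Cells fixed 20 min in 4% PFA, washed with ice-cold PBS and read at ex 340/em 485 nm. EC50 fitted from % fluorescence increase over basal vs log dose. Mean ± SEM, three experiments in triplicate.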

Here are results for 18 compounds from ChEMBL document CHEMBL4411301, “Design, Biological Evaluation, and Molecular Modeling of Tetrahydroisoquinoline Derivatives: Discovery of A Potent P-Glycoprotein Ligand Overcoming Multidrug Resistance in Cancer Stem Cells” (J Med Chem, 2019).

A value given as a limit tells only on which side of the number the result lay.

For orientation: efflux ratio means the permeability from basolateral to apical divided by that in the opposite direction, in the common usage. Broadly, the EC50 is the midpoint of the concentration-response curve.

Chain of MDR1 (ABCB1, P-glycoprotein) (P08183 whole entry): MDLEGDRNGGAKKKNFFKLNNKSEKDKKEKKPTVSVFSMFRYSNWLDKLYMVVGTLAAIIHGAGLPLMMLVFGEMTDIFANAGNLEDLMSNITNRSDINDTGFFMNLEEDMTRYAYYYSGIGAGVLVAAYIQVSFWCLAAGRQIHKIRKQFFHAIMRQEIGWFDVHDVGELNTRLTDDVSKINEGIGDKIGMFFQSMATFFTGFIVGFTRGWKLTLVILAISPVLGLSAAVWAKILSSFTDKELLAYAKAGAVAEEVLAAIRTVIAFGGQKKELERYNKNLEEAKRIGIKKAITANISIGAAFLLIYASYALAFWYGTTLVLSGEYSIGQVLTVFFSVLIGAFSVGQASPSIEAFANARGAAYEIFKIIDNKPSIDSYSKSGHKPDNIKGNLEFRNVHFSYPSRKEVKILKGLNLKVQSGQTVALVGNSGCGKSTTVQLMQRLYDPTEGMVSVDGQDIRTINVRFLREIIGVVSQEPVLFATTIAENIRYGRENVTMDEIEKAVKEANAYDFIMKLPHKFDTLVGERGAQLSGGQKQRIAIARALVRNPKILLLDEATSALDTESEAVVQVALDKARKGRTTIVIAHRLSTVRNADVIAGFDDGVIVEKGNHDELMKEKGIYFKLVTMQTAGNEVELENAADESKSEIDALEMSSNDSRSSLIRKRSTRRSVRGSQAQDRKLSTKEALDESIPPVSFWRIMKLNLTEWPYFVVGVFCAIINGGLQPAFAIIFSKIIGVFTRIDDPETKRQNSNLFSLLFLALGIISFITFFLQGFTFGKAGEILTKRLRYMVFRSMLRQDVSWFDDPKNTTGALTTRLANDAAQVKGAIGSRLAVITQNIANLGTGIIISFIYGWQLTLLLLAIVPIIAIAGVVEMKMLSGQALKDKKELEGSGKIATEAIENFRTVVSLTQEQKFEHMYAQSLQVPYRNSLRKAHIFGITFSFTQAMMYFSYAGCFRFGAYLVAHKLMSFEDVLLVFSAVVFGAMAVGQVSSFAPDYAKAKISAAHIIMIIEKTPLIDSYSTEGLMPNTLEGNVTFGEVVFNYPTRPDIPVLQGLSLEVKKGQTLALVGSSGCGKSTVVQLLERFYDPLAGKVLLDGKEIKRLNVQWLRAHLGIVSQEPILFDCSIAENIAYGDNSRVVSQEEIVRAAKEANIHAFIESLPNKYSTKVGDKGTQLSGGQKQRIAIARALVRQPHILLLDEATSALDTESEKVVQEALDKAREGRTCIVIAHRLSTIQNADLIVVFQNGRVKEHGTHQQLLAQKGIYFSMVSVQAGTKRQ
Chain of ATP-dependent translocase ABCB1 (P08183 whole entry): as above
Chain of Multidrug resistance-associated protein 1 (P33527 whole entry): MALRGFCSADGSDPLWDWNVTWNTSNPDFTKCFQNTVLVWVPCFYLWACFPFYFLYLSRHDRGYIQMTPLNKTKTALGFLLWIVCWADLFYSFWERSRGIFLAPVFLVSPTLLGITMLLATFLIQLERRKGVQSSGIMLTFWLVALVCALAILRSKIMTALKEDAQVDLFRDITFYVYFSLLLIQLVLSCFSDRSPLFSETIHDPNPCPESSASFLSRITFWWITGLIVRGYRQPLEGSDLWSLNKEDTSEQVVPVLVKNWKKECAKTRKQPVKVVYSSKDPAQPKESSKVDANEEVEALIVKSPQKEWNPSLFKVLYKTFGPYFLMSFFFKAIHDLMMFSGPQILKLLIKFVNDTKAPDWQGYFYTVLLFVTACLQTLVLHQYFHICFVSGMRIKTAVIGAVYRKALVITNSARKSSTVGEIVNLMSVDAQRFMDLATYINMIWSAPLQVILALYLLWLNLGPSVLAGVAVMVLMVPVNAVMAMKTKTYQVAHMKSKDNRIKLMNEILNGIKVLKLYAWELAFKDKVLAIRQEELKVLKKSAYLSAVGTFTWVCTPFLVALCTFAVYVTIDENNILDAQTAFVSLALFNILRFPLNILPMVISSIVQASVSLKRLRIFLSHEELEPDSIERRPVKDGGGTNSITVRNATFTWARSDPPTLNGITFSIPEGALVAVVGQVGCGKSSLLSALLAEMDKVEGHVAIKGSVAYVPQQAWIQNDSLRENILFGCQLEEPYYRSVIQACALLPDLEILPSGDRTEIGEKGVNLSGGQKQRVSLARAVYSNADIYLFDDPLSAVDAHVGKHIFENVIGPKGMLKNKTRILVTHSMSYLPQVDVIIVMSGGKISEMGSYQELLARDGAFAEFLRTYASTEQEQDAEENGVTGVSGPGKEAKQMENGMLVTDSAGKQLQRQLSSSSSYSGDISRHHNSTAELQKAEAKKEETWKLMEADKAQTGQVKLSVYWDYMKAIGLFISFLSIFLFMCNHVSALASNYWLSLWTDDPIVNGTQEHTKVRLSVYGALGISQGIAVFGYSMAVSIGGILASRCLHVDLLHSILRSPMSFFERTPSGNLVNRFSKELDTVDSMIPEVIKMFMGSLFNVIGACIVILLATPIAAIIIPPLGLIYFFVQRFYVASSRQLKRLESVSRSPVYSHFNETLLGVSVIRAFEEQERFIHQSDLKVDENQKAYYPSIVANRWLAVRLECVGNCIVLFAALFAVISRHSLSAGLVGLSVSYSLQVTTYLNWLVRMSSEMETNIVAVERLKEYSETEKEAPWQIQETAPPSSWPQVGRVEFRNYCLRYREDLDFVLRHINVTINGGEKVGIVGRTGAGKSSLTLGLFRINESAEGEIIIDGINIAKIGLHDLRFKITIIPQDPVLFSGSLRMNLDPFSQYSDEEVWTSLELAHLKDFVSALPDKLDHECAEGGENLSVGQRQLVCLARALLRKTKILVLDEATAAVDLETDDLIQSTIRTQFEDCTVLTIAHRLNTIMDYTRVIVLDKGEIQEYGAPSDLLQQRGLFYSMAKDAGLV

As to `COc1cc2c(cc1OC)CN(Cc1ccc(-c3ccc(O)cc3)cc1)CC2`, in series [1], the efflux ratio was 1.3.
With `CNC(=O)Nc1ccc(-c2ccc(CN3CCc4cc(OC)c(OC)cc4C3)cc2)cc1`, the EC50 in series [2] (read-out: EC50) was 3.1 µM; in series [3], “Not Active”; in series [4] (mdck), “Not Active”. In addition, the efflux ratio in series [1] is 12.8.
Turning to `COc1cc2c(cc1OC)CN(Cc1ccc(-c3ccc4c(ccn4S(=O)(=O)c4ccccc4)c3)cc1)CC2`, the values for the EC50 in series [2] (read-out: EC50), in series [3] and in series [4] (mdck) were 19.2 µM, “Not Active” and “Not Active”, respectively. For the same compound, in series [1], the efflux ratio was determined as 4.2.
`COc1cc2c(cc1OC)CN(Cc1ccc(-c3ccc4c(c3)C(N3CCc5cc(OC)c(OC)cc5C3)C(=O)N4)cc1)CC2` (centres undefined): the EC50 was 1.2 µM in series [2] (read-out: EC50), “Not Active” in series [3] and 1.8 µM in series [4] (read-out: EC50). For the same compound, the efflux ratio in series [1] was determined as 8.5.
In the case of `COc1cc2c(cc1OC)CN(Cc1ccc(-c3ccc4[nH]ncc4c3)cc1)CC2`, the EC50 was 0.9 µM in series [2] (read-out: EC50), “Not Active” in series [3] and “Not Active” in series [4] (mdck). Also, the efflux ratio in series [1] was 12.
`COc1cc2c(cc1OC)CN(Cc1ccc(-c3ccc4[nH]cnc4c3)cc1)CC2`: the EC50 was 6.93 µM in series [2] (read-out: EC50), “Not Active” in series [3] and “Not Active” in series [4] (mdck). The efflux ratio in series [1] was 9.2.
For `COc1cc2c(cc1OC)CN(Cc1ccc(-c3ccc4[nH]c(=O)[nH]c4c3)cc1)CC2`, the EC50 in series [2] (read-out: EC50) is 29.5 µM; in series [3], “Not Active”; in series [4] (mdck) it was “Not Active”. The efflux ratio in series [1] was 15.
Take `COc1cc2c(cc1OC)CN(Cc1ccc(-c3ccc(NS(=O)(=O)c4ccccc4)cc3)cc1)CC2`: the EC50 in series [2] (read-out: EC50) was 0.87 µM; in series [3] it was “Not Active”; in series [4] (mdck), “Not Active”. For the same compound, the efflux ratio in series [1] amounted to 15.
For `CCCCNC(=O)Nc1ccc(-c2ccc(CN3CCc4cc(OC)c(OC)cc4C3)cc2)cc1`, the EC50 in series [2] (read-out: EC50) was 0.32 µM; in series [3] it was “Not Active”; in series [4] (read-out: EC50) it was 46 µM. The efflux ratio in series [1] worked out at 12.8.
`COc1cc2c(cc1OC)CN(Cc1ccc(-c3ccc(NS(C)(=O)=O)cc3)cc1)CC2`: the results for the EC50 in series [2] (read-out: EC50), in series [3] and in series [4] (mdck) were 5.2 µM, “Not Active” and “Not Active”, respectively. Also, the efflux ratio in series [1] turned out to be 5.
On to `COc1cc2c(cc1OC)CN(Cc1ccc(-c3ccc(NC(C)=O)cc3)cc1)CC2`, for which the EC50 is 1.52 µM in series [2] (read-out: EC50), “Not Active” in series [3] and “Not Active” in series [4] (mdck). Besides, the efflux ratio in series [1] stood at 13.6.
For the compound `COc1cc2c(cc1OC)CN(Cc1ccc(-c3ccc(NC(=O)c4ccccc4)cc3)cc1)CC2`, the EC50 result in series [2] (mdck), in series [3] and in series [4] (mdck) was “Not Active” in each case. Also, in series [1], the efflux ratio came to 19.9.
With `COc1cc2c(cc1OC)CN(Cc1ccc(-c3ccc(NC(=O)Nc4ccccc4)cc3)cc1)CC2`, the EC50 in series [2] (read-out: EC50) was 0.98 µM; in series [3], “Not Active”; in series [4] (mdck) it was “Not Active”. Also, the efflux ratio in series [1] is greater than 20.
Turning to `CCNC(=O)Nc1ccc(-c2ccc(CN3CCc4cc(OC)c(OC)cc4C3)cc2)cc1`, the results for the EC50 in series [2] (read-out: EC50), in series [3] and in series [4] (mdck) were 1.7 µM, “Not Active” and “Not Active”, respectively. The efflux ratio in series [1] is 9.3.
In the case of `COc1cc2c(cc1OC)CN(Cc1ccc(-c3ccc4[nH]ccc4c3)cc1)CC2`, the half-maximal effective concentration (EC50) in series [2] (read-out: EC50) is 21.2 µM; in series [3] it was “Not Active”; in series [4] (mdck), “Not Active”. Moreover, the efflux ratio in series [1] is 1.9.
For `COc1cc2c(cc1OC)CN(Cc1ccc(-c3ccc4c(c3)C(=O)C(=O)N4)cc1)CC2`, the EC50 in series [2] (read-out: EC50) was 21.4 µM; in series [3], “Not Active”; in series [4] (mdck) it was “Not Active”. For the same compound, the efflux ratio in series [1] stood at 8.1.
On to `COc1cc2c(cc1OC)CN(Cc1ccc(-c3ccc4c(c3)CC(=O)N4)cc1)CC2`, for which the EC50 in series [2] (read-out: EC50) was 1.47 µM; in series [3], “Not Active”; in series [4] (mdck) it was “Not Active”. Further, the efflux ratio in series [1] is 3.6.
For the compound `CCCNC(=O)Nc1ccc(-c2ccc(CN3CCc4cc(OC)c(OC)cc4C3)cc2)cc1`, the EC50 is 1.1 µM in series [2] (read-out: EC50), “Not Active” in series [3] and “Not Active” in series [4] (mdck). In series [1], the efflux ratio came out at 17.6.
